Test results: ChEMBL document CHEMBL4477166, “18β-Glycyrrhetinic Acid Derivatives Possessing a Trihydroxylated A Ring Are Potent Gram-Positive Antibacterial Agents” (2016)
In brackets after ≈: the same amount, converted by molar mass. Activity calls are given as the source filed them. The calls are words filed in the database; no cut-off is given here.

Legend:
Pseudomonas aeruginosa [1] = experiment: Antibacterial activity against multi-drug resistant Pseudomonas aeruginosa at 100 uM measured after 5 to 6 hrs by microdilution assay; type: functional, organism-based
Procedure, shortened: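 Log-phase cells seeded at 1 × 10⁵ CFU/mL. Single-dose screen at 100 μM, with DMSO cosolvent at most 1% v/v. Growth measured turbidimetrically at 620 nm, before and after incubation with vigorous shaking.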

Streptomyces scabiei [2] = experiment: Reduction in p450 expression in Streptomyces scabiei CGMCC4.7610246 at 0.5 times MIC by qRT-PCR analysis relative to control; type: functional, organism-based
Procedure, shortened: (§1)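 Bacteria were grown in broth with compound at 0.5 × MIC or vehicle to exponential phase (OD620 = 0.4) and then pelleted. Total RNA was reverse-transcribed, and SYBR-based real-time PCR was run against housekeeping genes. Relative expression versus control was calculated by 2^−ΔΔCT. Mean ± SEM, n = 3, significance at p < 0.05.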

Bacillus subtilis [3] = experiment: Antibacterial activity against Bacillus subtilis ATCC 6051 at 0.5 times MIC by time-kill analysis; type: functional, organism-based
Procedure, shortened: (§2)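 Time-kill in LB at 37 °C. B. subtilis or S. aureus suspensions were set at 5 × 10⁵ CFU/mL and exposed to 0.5×, 1×, 2× and 4× MIC alongside negative and positive controls. Samples of 1 mL were taken at 0, 2, 4, 6, 8, 12 and 24 h, serially diluted and plated for viable counts, and survival was calculated. Three repeats.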

Streptomyces scabiei [4] = experiment: Antibacterial activity against Streptomyces scabiei CGMCC4.7610246 at 0.5 times MIC by time-kill analysis; type: functional, organism-based
Procedure, shortened: (§3)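 Killing kinetics for S. scabies in oat bran broth at 28 °C, starting at 5 × 10⁵ CFU/mL. Exposure was 0.5×, 1×, 2× or 4× MIC, with negative and positive controls. Samples of 1 mL were withdrawn at 0, 4, 8, 16, 24 and 36 h, serially diluted and plated, and survival was calculated from colony counts. Performed in triplicate.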

Escherichia coli [5] = experiment: Antibacterial activity against Escherichia coli at 100 uM measured after 5 to 6 hrs by microdilution assay; type: functional, organism-based
Streptomyces scabiei [6] = experiment: Antibacterial activity against Streptomyces scabiei CGMCC4.7610246 by microdilution assay; type: functional
Procedure, shortened: (§4)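 Turbidimetric broth microdilution. Log-phase cells were washed and resuspended in broth (LB at 37 °C for B. subtilis and S. aureus; oat bran broth at 28 °C for S. scabies) and seeded at 1 × 10⁵ CFU/mL. Twofold serial dilutions were made with DMSO ≤1% (v/v). A620 was read, then plates were incubated with vigorous shaking. MIC was the lowest concentration with no apparent growth versus vehicle-only medium without cells. Run in triplicate.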

Staphylococcus aureus [7] = experiment: Antibacterial activity against Staphylococcus aureus ATCC 25923 at 0.5 times MIC by time-kill analysis; type: functional, organism-based; procedure, shortened: as §2
Bacillus subtilis [8] = experiment: Antibacterial activity against Bacillus subtilis ATCC 6051 by time-kill analysis; type: functional, organism-based; procedure, shortened: as §2
Streptomyces scabiei [9] = experiment: Antibacterial activity against Streptomyces scabiei CGMCC4.7610246 by time-kill analysis; type: functional, organism-based; procedure, shortened: as §3
Streptomyces scabiei [10] = experiment: Reduction in murX expression in Streptomyces scabiei CGMCC4.7610246 at 0.5 times MIC by qRT-PCR analysis relative to control; type: functional, organism-based; procedure, shortened: as §1
Bacillus subtilis [11] = experiment: Antibacterial activity against Bacillus subtilis ATCC 6051 by microdilution assay; type: functional; procedure, shortened: as §4
Staphylococcus aureus [12] = experiment: Antibacterial activity against Staphylococcus aureus ATCC 25923 by time-kill analysis; type: functional, organism-based; procedure, shortened: as §2
Staphylococcus aureus [13] = experiment: Antibacterial activity against Staphylococcus aureus ATCC 25923 by microdilution assay; type: functional; procedure, shortened: as §4
Pseudomonas aeruginosa [14] = experiment: Antibacterial activity against Pseudomonas aeruginosa at 100 uM measured after 5 to 6 hrs by microdilution assay; type: functional, organism-based
Staphylococcus aureus [15] = experiment: Antibacterial activity against methicillin-resistant Staphylococcus aureus by microdilution assay; type: functional
Procedure, shortened: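 Log-phase cells seeded at 1 × 10⁵ CFU/mL. Twofold serial dilutions made in broth with DMSO cosolvent, at most 1% v/v. Turbidity read at 620 nm before and after incubation with vigorous shaking. MIC is the lowest concentration with no apparent growth versus the medium-plus-vehicle control. Run in triplicate.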

Bacillus thuringiensis = experiment: Antibacterial activity against Bacillus thuringiensis measured after 5 to 6 hrs by microdilution titre technique; type: functional
Escherichia coli [16] = experiment: Antibacterial activity against Escherichia coli measured after 5 to 6 hrs by microdilution titre technique; type: functional
Escherichia coli [17] = experiment: Antibacterial activity against Escherichia coli ATCC 25922 measured after overnight incubation by microplate dilution assay; type: functional
Staphylococcus aureus [18] = experiment: Inhibition of hla expression in methicillin-resistant Staphylococcus aureus at 0.5 times MIC by qRT-PCR analysis relative to control; type: functional, organism-based
Procedure, shortened: (§5)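 MRSA grown in broth containing either 0.5 × MIC of test compound or vehicle alone. Cells harvested at exponential phase (OD₆₂₀ = 0.4). Total RNA reverse-transcribed, then SYBR-based real-time PCR run. Relative expression computed by the 2^−ΔΔCT method against the vehicle control or the parent-acid-treated group. Mean ± SEM, n = 3; significance set at p < 0.05.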

Staphylococcus aureus [19] = experiment: Inhibition of seaR expression in methicillin-resistant Staphylococcus aureus at 0.5 times MIC by qRT-PCR analysis relative to control; type: functional, organism-based; procedure, shortened: as §5
Bacillus subtilis [20] = experiment: Reduction in mmD expression in Bacillus subtilis ATCC 6051 at 0.5 times MIC by qRT-PCR analysis relative to control; type: functional, organism-based; procedure, shortened: as §1
Staphylococcus aureus [21] = experiment: Reduction in narG expression in methicillin-resistant Staphylococcus aureus at 0.5 times MIC by qRT-PCR analysis relative to control; type: functional, organism-based; procedure, shortened: as §5
Staphylococcus aureus [22] = experiment: Reduction in narG expression in Staphylococcus aureus ATCC 25923 at 0.5 times MIC by qRT-PCR analysis relative to control; type: functional, organism-based; procedure, shortened: as §1
Staphylococcus aureus [23] = experiment: Effect on lytM expression in Staphylococcus aureus ATCC 25923 at 0.5 times MIC by qRT-PCR analysis; type: functional, organism-based; procedure, shortened: as §1
Staphylococcus aureus [24] = experiment: Upregulation of seaR expression in Staphylococcus aureus ATCC 25923 at 0.5 times MIC by qRT-PCR analysis relative to control; type: functional, organism-based; procedure, shortened: as §1
Bacillus subtilis [25] = experiment: Upregulation of yhdT expression in Bacillus subtilis ATCC 6051 at 0.5 times MIC by qRT-PCR analysis relative to control; type: functional, organism-based; procedure, shortened: as §1
Bacillus subtilis [26] = experiment: Upregulation of yqhB expression in Bacillus subtilis ATCC 6051 at 0.5 times MIC by qRT-PCR analysis relative to control; type: functional, organism-based; procedure, shortened: as §1
Staphylococcus aureus [27] = experiment: Upregulation of hla expression in Staphylococcus aureus ATCC 25923 at 0.5 times MIC by qRT-PCR analysis relative to control; type: functional, organism-based; procedure, shortened: as §1

Compound	Activity (Pseudomonas aeruginosa [1])	Activity (Escherichia coli [5])	MIC (Streptomyces scabiei [6]) [µg/mL]	MIC (Bacillus subtilis [11]) [µg/mL]	MIC (Staphylococcus aureus [13]) [µg/mL]	Activity (Pseudomonas aeruginosa [14])	MIC (Staphylococcus aureus [15]) [µg/mL]	also measured
COC(=O)[C@@]1(C)CC[C@]2(C)CC[C@]3(C)C(=CC[C@@H]4[C@@]5(C)[C@@H](O)[C@H](O)[C@H](O)C(C)(C)[C@@H]5CC[C@]43C)[C@@H]2C1	inactive	inactive	1 (≈ 1.99 µM)	4 (≈ 7.96 µM)	2 (≈ 3.98 µM)	inactive	> 32	Activity (Streptomyces scabiei [2]): Active; Activity (Bacillus subtilis [3]): inactive; Activity (Streptomyces scabiei [4]): inactive; Activity (Staphylococcus aureus [7]): inactive; Activity (Bacillus subtilis [8]): Dose-dependent effect; Activity (Streptomyces scabiei [9]): Dose-dependent effect; Activity (Streptomyces scabiei [10]): Active; Activity (Staphylococcus aureus [12]): Dose-dependent effect
CC1(C)CC[C@]2(C(=O)O)CC[C@]3(C)C(=CC[C@@H]4[C@@]5(C)CC[C@H](O)C(C)(C)[C@@H]5CC[C@]43C)[C@@H]2C1 [OLEANOLIC_ACID]	–	–	–	–	–	–	–	MIC (Bacillus thuringiensis): 1.9 µg/mL (≈ 4.16 µM); MIC (Escherichia coli [16]): 7.8 µg/mL (≈ 17.1 µM)
CC1(C)CC[C@H](O)[C@]2(C)[C@H]3CC=C4[C@@H]5C[C@@](C)(C(=O)O)CC[C@]5(C)CC[C@@]4(C)[C@]3(C)CC[C@@H]12	–	–	–	–	–	–	–	MIC (Escherichia coli [17]): > 250 µg/mL
CC1(C)[C@@H](O)CC[C@]2(C)[C@H]3C(=O)C=C4[C@@H]5C[C@@](C)(C(=O)O)CC[C@]5(C)CC[C@@]4(C)[C@]3(C)CC[C@@H]12 [ENOXOLONE]	inactive	inactive	> 50	> 50	> 50	inactive	> 50	inhibition (Staphylococcus aureus [18]): Active; inhibition (Staphylococcus aureus [19]): Active; Activity (Bacillus subtilis [20]): inactive; Activity (Streptomyces scabiei [2]): Active; Activity (Staphylococcus aureus [21]): inactive; Activity (Staphylococcus aureus [22]): inactive; Activity (Staphylococcus aureus [23]): inactive; Activity (Staphylococcus aureus [24]): Active; Activity (Bacillus subtilis [25]): Active; Activity (Bacillus subtilis [26]): Active; Activity (Staphylococcus aureus [27]): Active
CC1(C)CC[C@]2(C(=O)O)CC[C@]3(C)C(=CC[C@@H]4[C@@]5(C)C[C@@H](O)[C@H](O)C(C)(C)[C@@H]5CC[C@]43C)[C@@H]2C1 [MASLINIC ACID]	–	–	–	–	–	–	–	MIC (Bacillus thuringiensis): 0.9 µg/mL (≈ 1.9 µM); MIC (Escherichia coli [16]): 3.9 µg/mL (≈ 8.25 µM)
CC1(C)[C@@H](O)C[C@H](O)[C@]2(C)[C@H]3CC=C4[C@@H]5C[C@@](C)(C(=O)O)CC[C@]5(C)CC[C@@]4(C)[C@]3(C)CC[C@@H]12	–	–	–	–	–	–	–	MIC (Escherichia coli [17]): 16 µg/mL (≈ 33.8 µM)
CC1(C)C(=O)CC[C@]2(C)[C@H]3C(=O)C=C4[C@@H]5C[C@@](C)(C(=O)OCc6ccccc6)CC[C@]5(C)CC[C@@]4(C)[C@]3(C)CC[C@@H]12	inactive	inactive	> 50	> 50	> 50	inactive	> 50	–
CC1(C)C(=O)CC[C@]2(C)[C@H]3CC=C4[C@@H]5C[C@@](C)(C(=O)OCc6ccccc6)CC[C@]5(C)CC[C@@]4(C)[C@]3(C)CC[C@@H]12	inactive	inactive	> 50	> 50	> 50	inactive	> 50	–
CC1(C)[C@@H](O)[C@@H](O)[C@H](O)[C@]2(C)[C@H]3CC=C4[C@@H]5C[C@@](C)(C(=O)OCc6ccccc6)CC[C@]5(C)CC[C@@]4(C)[C@]3(C)CC[C@@H]12	inactive	inactive	> 36	> 36.9	> 36.9	inactive	8 (≈ 13.8 µM)	–
CC1(C)[C@@H](O)[C@@H](O)[C@H](O)[C@]2(C)[C@H]3C(=O)C=C4[C@@H]5C[C@@](C)(C(=O)OCc6ccccc6)CC[C@]5(C)CC[C@@]4(C)[C@]3(C)CC[C@@H]12	inactive	inactive	> 37.8	> 37.8	> 37.8	inactive	4 (≈ 6.75 µM)	–
CCCCOC(=O)[C@@]1(C)CC[C@]2(C)CC[C@]3(C)C(=CC(=O)[C@@H]4[C@@]5(C)[C@@H](O)[C@H](O)[C@H](O)C(C)(C)[C@@H]5CC[C@]43C)[C@@H]2C1	inactive	inactive	4.4 (≈ 7.87 µM)	> 35.7	> 35.7	inactive	4 (≈ 7.16 µM)	–
CC1(C)C(=O)[C@@H]2O[C@@H]2[C@]2(C)[C@H]3CC=C4[C@@H]5C[C@@](C)(C(=O)OCc6ccccc6)CC[C@]5(C)CC[C@@]4(C)[C@]3(C)CC[C@@H]12	inactive	inactive	> 50	> 50	> 50	inactive	> 50	–
CC1(C)C(=O)C=C[C@]2(C)[C@H]3C(=O)C=C4[C@@H]5C[C@@](C)(C(=O)OCc6ccccc6)CC[C@]5(C)CC[C@@]4(C)[C@]3(C)CC[C@@H]12	inactive	inactive	> 50	> 50	> 50	inactive	> 50	–
